Measured values taken from ChEMBL document CHEMBL2407032, “Structural modification of pantothenamides counteracts degradation by pantetheinase and improves antiplasmodial activity” (ACS Med Chem Lett, 2013).
pIC50: −log10 of the molar value.

Assays:
Plasmodium falciparum [1] = test: Antiplasmodial activity against intraerythrocytic Plasmodium falciparum 3D7 infected in human erythrocytes in fresh RPMI-1640 culture medium assessed as parasite growth inhibition after 96 hrs by microscopic analysis; format: functional, organism-based; conditions: 3D7, 96 h
Summary of the method: (§1)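 3D7 parasites in erythrocytes, started mostly at ring stage, grown 96 h in freshly prepared Albumax-complete RPMI (pantetheinase active) with 1 μM pantothenic acid. IC50 from concentration-response. Mean ± SEM (or range/2) of at least two independent experiments, each in triplicate.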

pantetheinase = test: Drug metabolism of the compound assessed as compound hydrolysis at 200 uM after 10 mins by fluorescence assay in presence of recombinant human pantetheinase; format: physicochemical; conditions: read-out: Drug metabolism
Plasmodium falciparum [2] = test: Antiplasmodial activity against intraerythrocytic Plasmodium falciparum 3D7 infected in human erythrocytes in heat treated RPMI-1640 culture medium assessed as parasite growth inhibition after 96 hrs by microscopic analysis; format: functional, organism-based; conditions: 3D7, 96 h
Summary of the method: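 3D7 ring-stage-initiated cultures in erythrocytes, grown 96 h in aged Albumax-complete RPMI. The medium was heat-treated for a prolonged time to reduce pantetheinase activity and held 1 μM pantothenic acid. IC50 from concentration-response. Mean ± SEM (or range/2) of at least two independent experiments, each in triplicate.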

Plasmodium falciparum [3] = test: Antiplasmodial activity against intraerythrocytic Plasmodium falciparum 3D7 infected in human erythrocytes in fresh RPMI-1640 culture medium assessed as parasite growth inhibition after 96 hrs by microscopic analysis in presence of pantetheinase; format: functional, organism-based; conditions: 3D7, 96 h; summary of the method: as §1
[4] = Selectivity index, ratio of IC50 for human Jurkat cells to IC50 for intraerythrocytic Plasmodium falciparum 3D7 infected in human erythrocytes in fresh RPMI-1640 culture medium; format: toxicity, cell-based; conditions: read-out: Ratio IC50
Jurkat = test: Cytotoxicity against human Jurkat cells after 96 hrs by SYBR green assay in presence of pantothenic acid; format: cell-based
Summary of the method: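 Human leukemic T-cell line grown 96 h in medium with 1 μM pantothenic acid. IC50 from concentration-response profiles. Means ± SEM of three independent experiments performed in triplicate.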

Row | Structure (SMILES) | pIC50 (Plasmodium falciparum [1]) | metabolised at 10 min, 200 µM (pantetheinase) | pIC50 (Plasmodium falciparum [2]) | pIC50 (Plasmodium falciparum [3]) | selectivity ratio [4] | pIC50 (Jurkat)
1 | CCCCCNC(=O)CNC(=O)[C@H](O)C(C)(C)CO | 5.15 | 5% | 4.85 | 3.85 |  | 
2 | CC(C)(CO)[C@@H](O)C(=O)NCC(=O)NCc1ccc2c(c1)OCO2 | 4.28 | 5% |  | < 3.70 |  | 
3 | CC(C)(CO)[C@@H](O)C(=O)NCCCC(=O)NCc1ccc(OC(F)(F)F)cc1 | 5.20 | 5% | 5.31 | < 3.70 |  | 
4 | CCCCCNC(=O)CCNC(=O)[C@H](O)C(C)(C)CO | 3.74 |  | 5.12 |  |  | 
5 | CN(C)c1cccc2c(S(=O)(=O)NCCCCCNC(=O)CCNC(=O)[C@H](O)C(C)(C)CO)cccc12 | < 3.70 |  |  |  |  | 
6 | CC(C)CNC(=O)CCNC(=O)[C@H](O)C(C)(C)CO | 3.70 |  | 5.96 |  |  | 
7 | CCCCCNC(=O)CCCNC(=O)[C@H](O)C(C)(C)CO | 5.41 | 5% | 5.66 | 3.71 | 49 | 3.72
8 | CC(C)(CO)[C@@H](O)C(=O)NCC(=O)NCC1CC1 | 5.19 | 5% |  | 3.74 |  | 
9 | CC(C)CCNC(=O)CNC(=O)[C@H](O)C(C)(C)CO | 4.92 | 5% |  |  |  | 
10 | CCCCCCCNC(=O)CCNC(=O)[C@H](O)C(C)(C)CO | < 3.70 |  |  |  |  | 
11 | CC(C)CNC(=O)CCCNC(=O)[C@H](O)C(C)(C)CO | 4.96 | 5% |  |  |  | 
12 | COc1cccc(CNC(=O)CCNC(=O)[C@H](O)C(C)(C)CO)c1 | < 3.70 |  | < 3.70 |  |  | 
13 | CC(C)(CO)[C@@H](O)C(=O)NCCCC(=O)NCC1CC1 | 4.92 | 5% |  |  |  | 
14 | CC(C)(CO)[C@@H](O)C(=O)NCCCC(=O)NCc1ccccc1 | 5.21 | 5% | 5.33 | < 3.70 |  | 
15 | CC(C)CCNC(=O)CCNC(=O)[C@H](O)C(C)(C)CO | < 3.70 |  |  |  |  | 
16 | CN(C)c1cccc2c(S(=O)(=O)NCCCCCNC(=O)CCCNC(=O)[C@H](O)C(C)(C)CO)cccc12 |  | 5% |  |  |  | 
17 | CCCCNC(=O)CNC(=O)[C@H](O)C(C)(C)CO | 5.28 | 25% |  |  |  | 
18 | CCCNC(=O)CNC(=O)[C@H](O)C(C)(C)CO | 4.89 | 5% |  |  |  | 
19 | CSCCCNC(=O)CNC(=O)[C@H](O)C(C)(C)CO | 4.42 | 5% |  |  |  | 
20 | CC(C)(CO)[C@@H](O)C(=O)NCCC(=O)NCCc1ccccc1 | 4.28 |  | 7.70 |  |  | 

Row | Structure (SMILES) | pIC50 (Plasmodium falciparum [1]) | metabolised at 10 min, 200 µM (pantetheinase) | pIC50 (Plasmodium falciparum [2]) | pIC50 (Plasmodium falciparum [3]) | selectivity ratio [4] | pIC50 (Jurkat)
21 | CN(C)c1cccc2c(S(=O)(=O)NCCCCCNC(=O)CNC(=O)[C@H](O)C(C)(C)CO)cccc12 | 3.81 | 5% |  | 3.80 |  | 
22 | CC(C)(CO)[C@@H](O)C(=O)NCCCC(=O)NCc1ccc(C(F)(F)F)cc1 |  | 5% |  |  |  | 
23 | CCCCCCCNC(=O)CNC(=O)[C@H](O)C(C)(C)CO | 4.34 | 5% |  |  |  | 
24 | CC(C)(CO)[C@@H](O)C(=O)NCCC(=O)NCc1ccc(C(F)(F)F)cc1 | 3.97 |  | 3.93 |  |  | 
25 | CC(C)CCNC(=O)CCCNC(=O)[C@H](O)C(C)(C)CO | 5.05 | 5% |  |  |  | 
26 | CCSCCNC(=O)CCCNC(=O)[C@H](O)C(C)(C)CO | 5.70 | 5% | 5.72 | 3.77 | > 100 | < 3.70
27 | CCCCNC(=O)CCCNC(=O)[C@H](O)C(C)(C)CO | 4.96 | 25% |  |  |  | 
28 | CCCCCCNC(=O)CNC(=O)[C@H](O)C(C)(C)CO | 5.33 | 5% | 5.10 | 3.98 | 27 | 3.90
29 | CC(C)(CO)[C@@H](O)C(=O)NCCCC(=O)NCc1cccc(C(F)(F)F)c1 |  | 5% |  |  |  | 
30 | CC(C)(CO)[C@@H](O)C(=O)NCC(=O)NCc1ccccc1 | 3.91 | 5% | 3.90 | < 3.70 |  | 
31 | COc1ccc(CNC(=O)CNC(=O)[C@H](O)C(C)(C)CO)cc1 | 4.59 | 5% | 4.15 | 3.72 |  | 
32 | COc1ccc(CNC(=O)CCCNC(=O)[C@H](O)C(C)(C)CO)cc1 | 5.02 | 5% | 5.00 | < 3.70 |  | 
33 | COc1cccc(CNC(=O)CNC(=O)[C@H](O)C(C)(C)CO)c1 | < 3.70 | 5% | < 3.70 |  |  | 
34 | CCCCCCNC(=O)CCNC(=O)[C@H](O)C(C)(C)CO | 3.87 |  | 6.26 |  |  | 
35 | CC(C)(CO)[C@@H](O)C(=O)NCCC(=O)NCC1CC1 | 3.83 |  |  |  |  | 
36 | CC(C)(CO)[C@@H](O)C(=O)NCC(=O)NCc1ccc(C(F)(F)F)cc1 | 4.32 | 5% | 4.35 | 4.24 |  | 
37 | CC(C)(CO)[C@@H](O)C(=O)NCCC(=O)NCc1ccccc1 | < 3.70 |  | < 3.70 |  |  | 
38 | CC(C)(CO)[C@@H](O)C(=O)NCCC(=O)NCc1cccc(C(F)(F)F)c1 | < 3.70 |  | 3.81 |  |  | 
39 | CCCCCCCNC(=O)CCCNC(=O)[C@H](O)C(C)(C)CO | 4.96 | 5% |  |  |  | 
40 | COc1ccc(CNC(=O)CCNC(=O)[C@H](O)C(C)(C)CO)cc1 | < 3.70 |  | < 3.70 |  |  | 

Row | Structure (SMILES) | pIC50 (Plasmodium falciparum [1]) | metabolised at 10 min, 200 µM (pantetheinase) | pIC50 (Plasmodium falciparum [2]) | pIC50 (Plasmodium falciparum [3]) | selectivity ratio [4] | pIC50 (Jurkat)
41 | CC(C)(CO)[C@@H](O)C(=O)NCCC(=O)NCC1CCCCC1 | < 3.70 |  | < 3.70 |  |  | 
42 | CC(C)(CO)[C@@H](O)C(=O)NCCC(=O)NCc1ccc2c(c1)OCO2 | 3.84 |  |  |  |  | 
43 | COc1cccc(CNC(=O)CCCNC(=O)[C@H](O)C(C)(C)CO)c1 | 4.68 | 5% | 4.66 | < 3.70 |  | 
44 | CC(C)(CO)[C@@H](O)C(=O)NCC(=O)NCc1ccc(OC(F)(F)F)cc1 | 4.15 | 5% | 4.19 | < 3.70 |  | 
45 | CC(C)(CO)[C@@H](O)C(=O)NCCC(=O)NCc1ccc(OC(F)(F)F)cc1 | < 3.70 |  | 3.87 |  |  | 
46 | CCCNC(=O)CCCNC(=O)[C@H](O)C(C)(C)CO | 4.89 | 5% |  |  |  | 
47 | CCSCCNC(=O)CNC(=O)[C@H](O)C(C)(C)CO | 5.00 | 5% | 4.96 | 3.70 |  | 
48 | CCCCCCNC(=O)CCCNC(=O)[C@H](O)C(C)(C)CO | 5.10 | 5% | 4.85 | 3.70 |  | 
49 | CC(C)(CO)[C@@H](O)C(=O)NCCCC(=O)NCc1ccc2c(c1)OCO2 | 5.62 | 5% |  | 4.06 | 9 | 4.64
50 | CC(C)(CO)[C@@H](O)C(=O)NCC(=O)NCCc1ccccc1 | 5.47 | 5% |  | 3.87 | 16 | 4.28
51 | CSCCCNC(=O)CCNC(=O)[C@H](O)C(C)(C)CO | 3.84 |  | 6.64 |  |  | 
52 | CC(C)(CO)[C@@H](O)C(=O)NCC(=O)NCc1cccc(C(F)(F)F)c1 | 4.05 | 5% | 3.94 | 3.75 |  | 
53 | CCCCNC(=O)CCNC(=O)[C@H](O)C(C)(C)CO | < 3.70 |  |  |  |  | 
54 | CC(C)CNC(=O)CNC(=O)[C@H](O)C(C)(C)CO | 4.74 | 5% |  |  |  | 
55 | CCSCCNC(=O)CCNC(=O)[C@H](O)C(C)(C)CO | 4.06 |  | 6.55 |  |  | 
56 | CSCCCNC(=O)CCCNC(=O)[C@H](O)C(C)(C)CO | 5.11 | 5% |  |  |  | 
57 | CC(C)(CO)[C@@H](O)C(=O)NCC(=O)NCC1CCCCC1 | 3.79 | 5% | 3.85 |  |  | 
58 | CC(C)(CO)[C@@H](O)C(=O)NCCCC(=O)NCC1CCCCC1 | 5.68 | 5% | 5.48 | < 3.70 | 54 | 3.95
59 | CCCNC(=O)CCNC(=O)[C@H](O)C(C)(C)CO | 3.70 |  |  |  |  | 
60 | CC(C)(CO)[C@@H](O)C(=O)NCCCC(=O)NCCc1ccccc1 | 5.68 | 5% |  | 3.86 | 47 | 4.00
